Series [1] is described as follows: Cytotoxicity against human SK-BR-3 cells assessed as growth inhibition at 20 uM after 72 hrs by CCK-8 assay. Type of series: functional. As to conditions: SK-BR-3, 72 h, read-out: GI. The gist of the method: (§1)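 Cells kept in RPMI 1640 with 10% heat-inactivated fetal calf serum and 1% streptomycin/penicillin at 37 °C, 5% CO2. After compound exposure, CCK-8 was added and cells were incubated 4 h at 37 °C, then absorbance was read at 450 nm. Viability is relative to untreated cells (100%). IC50 comes from nonlinear regression, mean of three separate determinations. Single-concentration screen at 20 µM.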

The nature of series [2]: Cytotoxicity against human MDA-MB-231 cells assessed as growth inhibition at 20 uM after 72 hrs by CCK-8 assay. Format: functional. As to conditions: MDA-MB-231, 72 h, read-out: GI. The gist of the method:
as §1

Series [3] can be described thus: Cytotoxicity against human HCT116 cells assessed as growth inhibition at 20 uM after 72 hrs by CCK-8 assay. Format: functional. As to conditions: HCT-116, 72 h, read-out: GI. The gist of the method:
as §1

A short description of series [4]: Cytotoxicity against human SW480 cells assessed as growth inhibition at 20 uM after 72 hrs by CCK-8 assay. As to conditions: SW480, 72 h, read-out: GI. Type of series: functional. The essentials: as §1
Series [5] can be described thus: Cytotoxicity against human OVCAR3 cells assessed as growth inhibition at 20 uM after 72 hrs by CCK-8 assay. As to conditions: OVCAR-3, 72 h, read-out: GI. Format: functional. The essentials: as §1
A short description of series [6]: Cytotoxicity against human HL60 cells assessed as growth inhibition at 20 uM after 72 hrs by CCK-8 assay. Format: functional. As to conditions: HL-60, 72 h, read-out: GI. The gist of the method:
as §1

Series [7] in a line: Cytotoxicity against human Saos2 cells assessed as growth inhibition at 20 uM after 72 hrs by CCK-8 assay. Format: functional. As to conditions: SAOS-2, 72 h, read-out: GI. The gist of the method: as §1
Series [8] can be described thus: Antitumor activity against human HepG2 cells assessed as growth inhibition at 20 uM after 72 hrs by CCK-8 assay. As to conditions: HepG2, 72 h, read-out: GI. Type of series: functional. The essentials: as §1
Series [9] can be described thus: Cytotoxicity against human L02 cells assessed as growth inhibition at 20 uM after 72 hrs by CCK-8 assay. Format: toxicity, cell-based. As to conditions: read-out: GI. The gist of the method:
as §1

Series [10] is described as follows: Cytotoxicity against human HL60 cells after 72 hrs by CCK-8 assay. Format: functional, cell-based. As to conditions: HL-60, 72 h. The gist of the method: as §1
Series [11] is described as follows: Cytotoxicity against human L02 cells after 72 hrs by CCK-8 assay. Type of series: toxicity, cell-based. The gist of the method: as §1

A value given as a limit tells only on which side of the number the result lay.

Take `COC(=O)/C=C1/C(=O)Nc2ccccc21`: the inhibition of growth at 20 µM in series [1] was determined as 86.7%; in [2], 86.8%; in series [3], 87%; in [4], 78.1%; in series [5] it was 54.4%; in series [6] it was 81.5%. Further, the inhibition of growth at 20 µM in series [7] was 78.6%; in series [8], 88%. In series [9], the inhibition at 72 h, 20 µM is 61.5%. Moreover, it took 4.18 µM to reach half-maximal inhibition in series [10] (IC50). This molecule came in with an IC50 at 72 h in series [11] of 7.05 µM.
For the molecule `Cc1ccc2c(c1)/C(=C\C(=O)OC(C)(C)C)C(=O)N2`, the inhibition of growth at 20 µM in [1] worked out at 88%; in [2], 87.8%; in series [3], 89.4%; in [4], 79%; in series [5], 59.5%; in series [6] it was 94.6%. For the same molecule, the inhibition of growth at 20 µM in series [7] came to 83.7%; in series [8], 90.3%. Further, the inhibition at 72 h, 20 µM in series [9] turned out to be 63.9%. In [10], this molecule gave an IC50 of 5 µM. This molecule showed an IC50 at 72 h in [11] of 2.68 µM.
`CCN(CC)CCNC(=O)c1c(C)[nH]c(/C=C2\C(=O)Nc3ccc(F)cc32)c1C` [SUNITINIB]: 4.95 µM corresponded to half-maximal inhibition in series [10] (IC50). For the same molecule, in series [11], the 50% inhibitory concentration (IC50) at 72 h was found to be 4.62 µM.
`COc1ccc(OC(=O)/C=C2/C(=O)N(C)c3ccccc32)cc1` gave an IC50 in series [10] of 10.6 µM. Further, the midpoint of inhibition in [11], the IC50 at 72 h, lay at 23.5 µM.
As for `CC(C)(C)OC(=O)CC1C(=O)Nc2ccc(Cl)cc21` (centres undefined), the IC50 in [10] amounted to 81.1 µM.
Consider `COc1cccc2c1NC(=O)/C2=C/C(=O)OC(C)(C)C`, for which the inhibition of growth at 20 µM in series [1] turned out to be 87.7%; in [2] it was 86.7%; in [3] it was 87.6%; in series [4] it was 77.8%; in [5] it was 57.1%; in series [6] it was 84.2%. In addition, the inhibition of growth at 20 µM in series [7] turned out to be 81.1%; in [8], 87.3%. The inhibition at 72 h, 20 µM in [9] worked out at 61.6%. It took 9.68 µM to reach half-maximal inhibition in series [10] (IC50).
Turning to `CN1C(=O)/C(=C/C(=O)Oc2ccc(Cl)cc2)c2ccccc21`, the half-inhibitory concentration (IC50) in [10] was determined as 12.2 µM.
`CCOC(=O)/C=C1\C(=O)Nc2ccccc21` registered an IC50 in series [10] greater than 100 µM.
As for `COC(=O)CC1C(=O)Nc2ccccc21` (centres undefined), the IC50 in series [10] was determined as 114 µM. This molecule yielded an IC50 at 72 h in series [11] greater than 100 µM.
As to `CC(=O)O[C@H]1C(=O)[C@@]2(C)[C@H]([C@H](OC(=O)c3ccccc3)[C@]3(O)C[C@H](OC(=O)[C@H](O)[C@@H](NC(=O)c4ccccc4)c4ccccc4)C(C)=C1C3(C)C)[C@]1(OC(C)=O)CO[C@@H]1C[C@@H]2O` [PACLITAXEL], the inhibition of growth at 20 µM in series [1] was determined as 72.1%; in series [2] it was 85.1%; in series [3], 88.9%; in series [4] it was 76.4%; in series [5], 58.5%; in [6], 71%. Besides, the results for the inhibition of growth at 20 µM in series [7] and in series [8] were 77.4% and 89.4%, respectively. For the same molecule, the inhibition at 72 h, 20 µM in series [9] stood at 61.5%.
`CN1C(=O)/C(=C/C(=O)Oc2ccc3ccccc3c2)c2ccccc21` had an IC50 in series [10] of 23.8 µM. The midpoint of inhibition in series [11], the IC50 at 72 h, lay at 46.6 µM.
`CNC(=O)/C=C1/C(=O)N(C)c2ccccc21`: in series [10], it took 10.7 µM to reach half-maximal inhibition (IC50). The IC50 at 72 h in series [11] was 19.1 µM.
The corresponding values for `CN1C(=O)C(CC(=O)OC(C)(C)C)c2ccccc21` (centres undefined) are 93.1 µM and greater than 100 µM.
The molecule `CN1C(=O)/C(=C/C(=O)O)c2ccccc21` displayed an IC50 in [10] of 83.7 µM.
For `CN1C(=O)/C(=C/C(=O)Oc2ccccc2)c2ccccc21`, 10.2 µM corresponded to half-maximal inhibition in series [10] (IC50). In series [11], the IC50 at 72 h is 22.7 µM.

The values above are taken from ChEMBL document CHEMBL3877250, “Design, synthesis, and biological evaluation of (2E)-(2-oxo-1, 2-dihydro-3H-indol-3-ylidene)acetate derivatives as anti-proliferative agents through ROS-induced cell apoptosis” (Eur J Med Chem, 2016).
